Laboratory results published in the EternaBench riboswitch data.

Tested on: MS2 coat protein
Assay: apparent Kd, MS2 coat protein; higher = weaker binding; RNA-MaP array; FMN 200 µM where present
How it was run: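 Designs were transcribed by stalled E. coli RNA polymerase on Illumina sequencing-chip clusters. They were titrated with SNAP-549-labelled MS2 coat protein from 0.7 or 1.5 nM, doubling to 3 µM, in 100 mM Tris-HCl pH 7.5, 80 mM KCl, 4 mM MgCl2, BSA, DTT, yeast tRNA and Tween-20, without and then with constant ligand. The apparent Kd is the median of filtered per-cluster fits after normalisation of green signal to red-channel RNA signal and control-cluster median Fmax.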

[1] = designed as: OFF switch for flavin mononucleotide, no ligand
[2] = ligand present: flavin mononucleotide, designed as: OFF switch for flavin mononucleotide
[3] = designed as: ON switch for flavin mononucleotide, no ligand
[4] = ligand present: flavin mononucleotide, designed as: ON switch for flavin mononucleotide

Sequence: GCUGGGUCAGGAUAUACAGGGUCGAAAGAUCUGUGAUACCUACAUGAGGAUCACCCAUGUAGAAGGGACUGGGC
- apparent Kd [1]: 0.0157 µM
- apparent Kd [2]: 0.0381 µM

Sequence: GCUGUAAGAGGAUAUACAUGGUAUUGACUGGCACCGGUUAGACAUGAGGAUCACCCAUGUAGAAGGCUUGUAUG
- apparent Kd [1]: 0.0863 µM
- apparent Kd [2]: 0.248 µM

Sequence: GCUGUAUAUGAGAAGGCGAUCAUGAAACAUGAUCGAGGAUAUCAUGUAAACAUGAGGAUCACCCAUGUAUGGGUAUUAAGCAGC
- apparent Kd [3]: 0.281 µM
- apparent Kd [4]: 0.0466 µM

Sequence: GCUGUCGCAUGAGGAUAUGGUCUGCUUUGCAGACCAGAAGGCAUGUCAAUAGACAUGAGGAUCACCCAUGUAGUUAAGACAGCA
- apparent Kd [3]: 0.766 µM
- apparent Kd [4]: 0.0466 µM

Sequence: GCUUGAGCAGGAUAUACAUGAGGAUCACCCAUGUUGAGCUUGAGGAUCUUCGAGUUCGGUAGAAGGGUUCGAGU
- apparent Kd [1]: 0.0221 µM
- apparent Kd [2]: 0.0595 µM

Sequence: GCUUGUGAAGGAUAUACUGGCGGCAUGCGCUCGGCACGCGCACAUGAGGAUCACCCAUGUAGAAGGUCAAACGU
- apparent Kd [1]: 0.0224 µM
- apparent Kd [2]: 0.0228 µM

Sequence: GCUUUAUUGGUCAGGAUAUACAUUUGUUACUCUUUGUAGAAGGGACAUGAGGAUCACCCAUGUACAUUACAUUC
- apparent Kd [1]: 0.0232 µM
- apparent Kd [2]: 0.0243 µM

Sequence: GGAAAACAUGAGGAUCACCCAUGUGAGGAUAUCGAUGUCCAGAGAGAGGUGCGGGACUCGAGAAGGCACUUGGA
- apparent Kd [1]: 0.0445 µM
- apparent Kd [2]: 0.0874 µM

Sequence: GGAAAACAUGAGGAUCACCCAUGUGAGGAUAUCGAUGUCCAGGGCCUGCUGCGGGACUCGAGAAGGCAGUGGGA
- apparent Kd [1]: 0.0412 µM
- apparent Kd [2]: 0.0217 µM

Sequence: GGAAAGCGAGGAUAUACAUGAGGAUCACCCAUGUUAACAAACAAACAAACAAACAAAAGUAGAAGGCGCAAAAU
- apparent Kd [1]: 0.037 µM
- apparent Kd [2]: 0.0365 µM

Sequence: GGAACUCAUGUAGGAUAUGCAUGGCGAAGCUACGCAGAAGGACAUGAGGAUCACCCAUGUUCUAGCGUCUGAGUACAGAUGCAA
- apparent Kd [1]: 0.126 µM
- apparent Kd [2]: 0.178 µM

Sequence: GGAAUACAUGAGGAUCACCCAUGUAAGGAUAUGCUGAAUAACACGGAAUAAUCGUGCAGCAGAAGGUACAAAGG
- apparent Kd [1]: 0.145 µM
- apparent Kd [2]: 0.111 µM

Sequence: GGACAGGACAGAGGAUAUACGUGCUAGAGAUACUAGCAAAAUUUCCUCACAUGAGGAUCACCCAUGUAGAAGGCUGUCCUAUCG
- apparent Kd [1]: 0.00739 µM
- apparent Kd [2]: 0.123 µM

Sequence: GGACAUCCCACAGGAUAUGCUGGACUUUGUCCAGCAGAAGGGUGAAAACAUGAGGAUCACCCAUGUAGGAUGUCCAUAUUUAAU
- apparent Kd [3]: 0.112 µM
- apparent Kd [4]: 0.643 µM

Sequence: GGACGUCACAUGAACAUGAGGAUCACCCAUGUAACUAGACAUGAGGAUAUGGAUCCUAAUUGGAUCCAGAAGGCAUGGACGUCC
- apparent Kd [3]: 0.199 µM
- apparent Kd [4]: 0.0321 µM

Sequence: GGACGUCACAUUAACAUGAGGAUCACCCAUGUGAAAACACAUGAGGAUAUGGAUCCUAAUUGGAUCCAGAAGGCAUGGACGUCC
- apparent Kd [4]: 0.0066 µM

Sequence: GGACGUCAGAUUAACAUGAGGAUCACCCAUGUCUUUUGACAUGAGGAUAUGGAAGGUAAUUCCUUCCAGAAGGCAUGGACGUCC
- apparent Kd [3]: 1.02 µM
- apparent Kd [4]: 0.114 µM

Sequence: GGAGAACAUGAGGAUCACCCAUGUGAGCGGUAGCUAGGAUAUGCGGGAAGGAAGAGAGAAGCAGAAGGAGUCGGUA
- apparent Kd [3]: 0.0361 µM
- apparent Kd [4]: 0.0229 µM

Sequence: GGAGACCUCACAGGAUAUGCUGGACUUUGUCCAGCAGAAGGGUGAAAACAUGAGGAUCACCCAUGUAUGGUCUCCAAAUUUAAC
- apparent Kd [3]: 0.182 µM
- apparent Kd [4]: 0.0136 µM

Sequence: GGAGCAAGUGUCAGGAUAUCGUGGUCGAUAGAUCACGAGAAGGGACAUGAGGAUCACCCAUGUGUCCUAGCUCC
- apparent Kd [1]: 0.262 µM
- apparent Kd [2]: 0.484 µM

Sequence: GGAGCACACAUUAACAUGAGGAUCACCCAUGUCAAAAGACAUGAGGAUAUGGAUCCGAAAAGGACCCAGAAGGCAUGGUGCUCC
- apparent Kd [3]: 0.427 µM
- apparent Kd [4]: 0.0218 µM

Sequence: GGAGCCCAGUCAGGAUAUGUAACGCUAAGGCUGUUACAUGAGGAUCACCCAUGUUUCACCGUGAAACAGAAGGGACAAUUGGCG
- apparent Kd [3]: 0.5 µM
- apparent Kd [4]: 0.147 µM

Sequence: GGAGCCGGCACCGAGGAUAUUCAUAUUAAAACAUGAGGAUCACCCAUGUAGGCCAGAAGGCUUUGGGAGAAGGCGGAUCGGCUCG
- apparent Kd [3]: 0.604 µM
- apparent Kd [4]: 0.0387 µM

Sequence: GGAGCCGGUACUGAGGAUAUUCAUAUUAAAACAUGAGGAUCACCCAUGUAGGCCAGAAGGCCUUGGGAGAAGGCGGACCAGCUCG
- apparent Kd [3]: 0.463 µM
- apparent Kd [4]: 0.0328 µM

Sequence: GGAGUACAUGAGGAUCACCCAUGUUGGAACGAAGUAGGAUAUGUACAAUAUUAAAUAAAAACAGAAGGACUAAUAA
- apparent Kd [3]: 0.0624 µM
- apparent Kd [4]: 0.039 µM

Sequence: GGAUAAUUGAUCCUUUUUUAUUACAUGAGGAUCACCCAUGUGCAGGAUAUCGAUUAUUAUAGUUUCGAGAAGGGCAAGAAUUGU
- apparent Kd [1]: 0.0734 µM
- apparent Kd [2]: 0.276 µM

Sequence: GGAUAGAUGAAGGGCGAACGCGCACAUGAGGAUCACCCAUGUAGAAGGCGGUCCGCAACGCGGAUCGAGGAUAUAUAGUAUACG
- apparent Kd [1]: 0.0184 µM
- apparent Kd [2]: 0.0168 µM

Sequence: GGAUAGGACAGAGGAUAUACCGAUAGGAGAUACUAUCGACUAUUCCUCACAUGAGGAUCACCCAUGUAGAAGGCUGUCCUAUCG
- apparent Kd [1]: 0.0169 µM
- apparent Kd [2]: 0.0581 µM
